Measured values: ChEMBL document CHEMBL1123429, “Influence of alkyl chain ramification on estradiol receptor binding affinity and intrinsic activity of 1,2-dialkylated 1,2-bis(4- or 3-hydroxyphenyl)ethane estrogens and antiestrogens” (J Med Chem, 1986)

How the values were obtained:
[1] = biological target: T1, Estrogen receptor (Mus musculus) (UniProt O08537+P19785); assay: Anti-uterotrophic effect in mice at 100 ug; type: functional
In short: (§1)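 Immature female NMRI mice, 20 days old (15.0 ± 2.5 g), randomized into groups of 10. Compound in olive oil (0.1 mL) injected sc daily for 3 days together with estrone; uteri removed 24 h after the last injection, fixed in Bouin's solution, washed, dried and weighed. Effect expressed as uterus dry weight (mg)/body weight (g) × 100; inhibition of estrone-stimulated growth.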

[2] = biological target: Estrogen receptor (Bos taurus) (UniProt Q9XSB5+P49884); assay: Relative binding affinity (RBA) for calf uterine estrogen receptor; type: protein assay
In short: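 Displacement of [³H]estradiol from calf uterine cytosol; incubated 16 h at 4 °C. Dextran-coated charcoal stops incubation; after centrifugation, supernatant radioactivity counted. Six competitor concentrations spanning 50% competition; % bound vs log concentration plotted to obtain concentrations halving binding for unlabeled estradiol and test compound, giving RBA. Mean of four determinations.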

[3] = biological target: T1, Estrogen receptor (Mus musculus); assay: Inhibition of estrone-stimulated uterine growth in immature mice at 300 ug; type: functional; in short: as §1
[4] = biological target: T1, Estrogen receptor (Mus musculus); assay: Inhibition of estrone-stimulated uterine growth in immature mice at 30 ug; type: functional; in short: as §1
[5] = biological target: T1, Estrogen receptor (Mus musculus); assay: Anti-uterotrophic effect in mice at 300 ug; type: functional; in short: as §1
[6] = biological target: T1, Estrogen receptor (Mus musculus); assay: Anti-uterotrophic effect in mice at 30 ug; type: functional; in short: as §1
[7] = biological target: T1, Estrogen receptor (Mus musculus); assay: Anti-uterotrophic effect in mice at 0 ug; type: functional; in short: as §1
[8] = biological target: T1, Estrogen receptor (Mus musculus)
[9] = biological target: T1, Estrogen receptor (Mus musculus); assay: Inhibition of estrone-stimulated uterine growth in immature mice at 100 ug; type: functional; in short: as §1
[10] = biological target: T1, Estrogen receptor (Mus musculus); assay: Anti-uterotrophic effect in mice at 10 ug; type: functional; in short: as §1
[11] = biological target: T1, Estrogen receptor (Mus musculus); assay: Inhibition of estrone-stimulated uterine growth in immature mice at 10 ug; type: functional; in short: as §1
[12] = biological target: T1, Estrogen receptor (Mus musculus); assay: Inhibition of estrone-stimulated uterine growth in immature mice at 3 ug; type: functional; in short: as §1
[13] = biological target: T1, Estrogen receptor (Mus musculus); assay: Anti-uterotrophic effect in mice at 3 ug; type: functional; in short: as §1

T1 sequence (O08537 whole entry, looked up): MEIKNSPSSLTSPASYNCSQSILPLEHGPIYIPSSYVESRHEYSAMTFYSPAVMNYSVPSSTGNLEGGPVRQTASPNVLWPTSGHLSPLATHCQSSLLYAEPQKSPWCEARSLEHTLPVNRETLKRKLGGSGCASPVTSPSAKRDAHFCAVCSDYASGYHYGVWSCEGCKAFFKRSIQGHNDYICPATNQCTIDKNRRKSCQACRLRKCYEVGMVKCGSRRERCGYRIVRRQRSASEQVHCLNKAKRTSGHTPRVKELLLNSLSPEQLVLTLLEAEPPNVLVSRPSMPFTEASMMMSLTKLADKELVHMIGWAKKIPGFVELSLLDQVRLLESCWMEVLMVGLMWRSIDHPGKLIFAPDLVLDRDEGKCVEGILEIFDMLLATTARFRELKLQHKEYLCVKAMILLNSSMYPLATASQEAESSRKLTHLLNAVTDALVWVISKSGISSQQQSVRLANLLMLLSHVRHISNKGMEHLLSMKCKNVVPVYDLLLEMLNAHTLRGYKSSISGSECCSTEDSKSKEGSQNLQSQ
T1 sequence (P19785 whole entry, looked up): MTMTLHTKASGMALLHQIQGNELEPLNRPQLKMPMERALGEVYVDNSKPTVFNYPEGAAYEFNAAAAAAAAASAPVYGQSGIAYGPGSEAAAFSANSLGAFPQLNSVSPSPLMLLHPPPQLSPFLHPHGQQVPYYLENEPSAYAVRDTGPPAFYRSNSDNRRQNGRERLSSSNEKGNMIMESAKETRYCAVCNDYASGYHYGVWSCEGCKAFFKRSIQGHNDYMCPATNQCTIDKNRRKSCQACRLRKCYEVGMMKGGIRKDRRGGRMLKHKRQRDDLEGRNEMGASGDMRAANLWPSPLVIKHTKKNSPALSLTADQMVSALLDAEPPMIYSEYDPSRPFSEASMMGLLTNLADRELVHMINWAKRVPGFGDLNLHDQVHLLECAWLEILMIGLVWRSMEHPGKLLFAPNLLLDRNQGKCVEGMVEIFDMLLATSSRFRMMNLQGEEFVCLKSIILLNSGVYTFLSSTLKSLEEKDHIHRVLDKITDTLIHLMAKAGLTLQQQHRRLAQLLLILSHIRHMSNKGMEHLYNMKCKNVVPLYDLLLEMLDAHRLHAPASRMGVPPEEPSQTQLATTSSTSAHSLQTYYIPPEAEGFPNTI

## CC(C)CC(c1cccc(O)c1)[C@H](CC(C)C)c1cccc(O)c1 (single isomer, unassigned)
[1]
  Effect: 37.9
  inhibition: 27%
[2]
  relative binding affinity (RBA): 0.5
[3]
  inhibition: 26%
[4]
  inhibition: 19%
[5]
  Effect: 38.2
[6]
  Effect: 40.3
[7]
  Effect: 14.5

## CCC[C@H](c1ccc(O)cc1)[C@@H](CCC)c1ccc(O)cc1
[2]
  relative binding affinity (RBA): 8

## CCC(C)[C@@H](c1ccc(O)cc1)[C@@H](c1ccc(O)cc1)C(C)CC (stereo partly drawn)
[2]
  relative binding affinity (RBA): 5

## C[C@]12CC[C@@H]3c4ccc(O)cc4CC[C@H]3[C@@H]1CCC2=O
[8]
  Effect: 46.5

## CC(C)(C)[C@H](c1cccc(O)c1)[C@H](c1cccc(O)c1)C(C)(C)C
[2]
  relative binding affinity (RBA): 0.7

## CC(C)(C)[C@H](c1ccc(O)cc1)[C@H](c1ccc(O)cc1)C(C)(C)C
[2]
  relative binding affinity (RBA): 1.5

## CC[C@H](c1ccc(O)cc1)[C@@H](CC)c1ccc(O)cc1
[2]
  relative binding affinity (RBA): 25

## CCC[C@H](c1cccc(O)c1)[C@@H](CCC)c1cccc(O)c1
[9]
  inhibition: 37%
[1]
  Effect: 34.7
[2]
  relative binding affinity (RBA): 4
[3]
  inhibition: 42%
[3]; in the assay text read “30 ug” for “300 ug”
  inhibition: 18%
[10]
  Effect: 42.1
[11]
  inhibition: 14%
[5]
  Effect: 33
[6]
  Effect: 40.8
[7]
  Effect: 14.5

## CC(C)[C@@H](c1ccc(O)cc1)[C@@H](c1ccc(O)cc1)C(C)C
[2]
  relative binding affinity (RBA): 30

## CC(C)C[C@H](c1ccc(O)cc1)[C@@H](CC(C)C)c1ccc(O)cc1
[2]
  relative binding affinity (RBA): 1.5

## CC(C)[C@@H](c1cccc(O)c1)[C@@H](c1cccc(O)c1)C(C)C
[2]
  relative binding affinity (RBA): 15

## CCC(C)[C@@H](c1cccc(O)c1)[C@@H](c1cccc(O)c1)C(C)CC (stereo partly drawn)
[2]
  relative binding affinity (RBA): 3

## CC[C@H](c1cccc(O)c1)[C@@H](CC)c1cccc(O)c1
[1]
  Effect: 32.7
  inhibition: 43%
[2]
  relative binding affinity (RBA): 11
[10]
  Effect: 34.1
[11]
  inhibition: 39%
[4]
  inhibition: 51%
[12]
  inhibition: 20%
[13]
  Effect: 40.1
[6]
  Effect: 30.2
[7]
  Effect: 14.5
